Entries after “also recorded” stand apart in the source; their conditions may differ.
Columns and labels:
Kasumi-1 cells [1] = test: DAPI flow cytometry of dead/live Kasumi-1 cells; format: cell-based, human; conditions: 48 hours in culture
[2] = system: normal bone marrow mononuclear cells (BM-MNCs); test: CFU-C assay, normal human bone marrow mononuclear cells; format: cell-based; conditions: methylcellulose, colonies counted 14 days after plating
720 T-ALL cells = test: qPCR gene expression in 720 T-ALL cells; format: cell-based, mouse; conditions: 720 T-ALL cells treated for 16 hours
Procedure, shortened: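 720 T-ALL cells were exposed to test compound for 16 h and transcript levels quantified by qPCR relative to DMSO-treated cells. Triplicate means ± SD, two experiments. One-way ANOVA with Dunnett's comparison against DMSO.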

[3] = system: hematopoietic stem and progenitor cell (HSPC) formation in zebrafish embryos; test: HSPC formation in zebrafish embryos; format: in vivo
8946 T-ALL cell line = test: MTT cell viability assay, 8946; format: cell-based, murine; conditions: 48 hours
Procedure, shortened: (§1)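 Leukemia cell lines were treated with test compound, with DMSO vehicle and staurosporine positive-control arms, and viability was read by MTT. Mean of triplicates ± SD, two independent experiments. One-way ANOVA excluding staurosporine, then Dunnett's test against DMSO-treated cells (P ≤ 0.05).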

Cerulean-Runt domain = test: Saturation transfer difference; format: binding; conditions: STD NMR
[4] = system: AML1-ETO9a + NRas^G12D AML cells; test: CFU-C assay, murine AML1-ETO9a + NRasG12D AML cells; format: cell-based, mouse; conditions: methylcellulose, colonies counted 7 days after plating
Procedure, shortened: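 Leukemic cells came from a secondary recipient of spleen cells. The primary recipient had received fetal liver cells transduced with AML1-ETO9a and NRasG12D retroviruses. 20,000 cells were plated in methylcellulose with various test compound concentrations (DMSO final 0.2%). Colonies were counted at day 7. Triplicates per concentration, two experiments, SD. One-way ANOVA with Dunnett's test versus DMSO.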

[5] = system: t(8;21) positive human AML samples; test: CFU-C assay, primary human t; format: cell-based; conditions: five samples, methylcellulose, colonies counted 14 days after plating
Procedure, shortened: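 Primary AML specimens (pheresis or bone marrow mononuclear cells) were plated in methylcellulose with various test compound concentrations. Colonies were scored 14 days after plating. Triplicate cultures per concentration, two experiments. Significance versus DMSO by one-way ANOVA with Dunnett's multiple-comparison test.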

720 T-ALL cell line = test: MTT cell viability assay, 720 T-ALL; format: cell-based, mouse; conditions: 48 hours
Procedure, shortened: as §1

Kasumi-1 cells [6] = test: MTT cell viability assay, Kasumi-1; format: cell-based, human; conditions: 48 hours in culture
Procedure, shortened: as §1

[7] = system: normal mouse bone marrow cells; test: CFU-C assay, normal mouse bone marrow cells; format: cell-based; conditions: methylcellulose, colonies counted 7 days after plating
Jurkat = test: MTT cell viability assay, Jurkat; format: cell-based, human; conditions: 48 hours
Procedure, shortened: as §1

CBFβ-Runx = conditions: ref [44]; cited from earlier work
[8] = target: Runt domain - CBFβ interaction (Homo sapiens, UniProt Q01196); test: FRET assay of Cerulean-Runt domain and Venus-CBFβ binding
Runt domain - CBFβ interaction, sequence (Q01196 50-178 limits assumed): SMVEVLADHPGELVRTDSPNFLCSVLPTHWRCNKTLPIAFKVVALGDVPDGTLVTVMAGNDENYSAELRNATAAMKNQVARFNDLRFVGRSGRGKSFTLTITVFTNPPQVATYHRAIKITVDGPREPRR
Procedure, shortened: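 Purified Cerulean-Runt domain and Venus-CBFβ fusion proteins were used in a competition FRET format. Test compounds displace CBFβ binding to the Runt domain. Initial screening of compounds was at 200 µM.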

Compound: S=c1[nH]nc(-c2ccc(-c3cccc(Cl)c3)o2)s1 [AI-8–45]
- percentage of DAPI-positive dead cells (Kasumi-1 cells [1]): statistically significant and dose-dependent increase
- colony numbers of normal bone marrow mononuclear cells [2]: but not that of normal bone marrow mononuclear cells
- expression of Deptor, Cdkn1a, Dhcr24, Cebpa, Csf1r (qPCR) (720 T-ALL cells): affected
- Flk1:dsRed+Myb:Gfp+ HSPCs in the VDA at 36 hpf ([3]; Tg(kdrl:dsred;cmyb:egfp) embryos, 2.5 µM, 12 to 36 hpf, flow cytometry): decreased
- number of CD41:Gfp+ HSPCs in the CHT at 48 hpf ([3]; Tg(−6.0itga2b:egfp) embryos, treated 18 to 48 hpf, compared to AI-7–54 treated controls): decreased
- growth of 8946 T-ALL cells (MTT) (8946 T-ALL cell line): significantly reduced the growth; also recorded: inhibit proliferation
- saturation transfer effect / binding to Runt domain (Cerulean-Runt domain): in close contact with the protein
- colony formation of AML1-ETO9a + NRasG12D AML cells [4]: significantly reduced colony formation
- colony numbers of t(8;21) positive human AML samples [5]: significantly reduced the colony numbers
- growth of 720 T-ALL cells (MTT) (720 T-ALL cell line): significantly reduced the growth; also recorded: inhibit proliferation
- growth of Kasumi-1 cells (MTT) (Kasumi-1 cells [6]): significantly reduced the growth; also recorded: inhibit proliferation
- colony formation by normal mouse bone marrow cells [7]: Neither AI-8–45 nor AI-9–54 had any effect
- growth of Jurkat cells (MTT) (Jurkat): significantly reduced the growth; also recorded: inhibit proliferation

Compound: O=C1CN=C(c2ccc[nH]2)c2cc(Cl)ccc2N1 [Ro5-3335]
- inhibitor of CBFβ-Runx (CBFβ-Runx): inhibitor of CBFβ-Runx

Compound: Sc1nnc(-c2ccccc2)s1 [4b, 5-phenyl-1,3,4-thiadiazole-2(3H)-thione]
- IC50 [8]: 11 ± 1.3 µM

Compound: CSc1nnc(-c2ccccc2F)s1 [6a, 2-(2-fluorophenyl)-5-(methylthio)-1,3,4-thiadiazole]
- activity in the FRET assay ([8]; Cerulean-Runt domain and Venus-CBFβ at 100 nM): complete loss of activity

Source: PMC6005736 (Leukemia & lymphoma, 2017)
